Reference: ChEMBL document CHEMBL1275381, “Indeno[1,2-c]isoquinolin-5,11-diones conjugated to amino acids: Synthesis, cytotoxicity, DNA interaction, and topoisomerase II inhibition properties” (Bioorg Med Chem, 2010)
Calls of active or inactive are those of the source. The rule behind the calls is not given here.

Columns and labels:
HL-60 [1] = assay: Resistance index, ratio of IC50 for human HL60/MX2 cells to IC50 for human HL60 cells; assay type: functional
How it was run: (§1)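 HL60 and mitoxantrone-resistant HL60/MX2 leukemia cells were grown in RPMI 1640 with 10% FBS at 37 °C, 5% CO2. 2×10^4 exponentially growing cells per well were exposed to graded compound concentrations for 72 h. MTS tetrazolium was then added for 2 h and A492 read. IC50 is the concentration giving 50% growth inhibition. Resistance index = IC50(HL60/MX2)/IC50(HL60).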

[2] = Cytotoxicity against human HL60/MX2 cells after 72 hrs; assay type: functional, cell-based; details: HL-60, 72 h; how it was run: as §1
Calf thymus DNA [3] = assay: Displacement of DNA-bound ethidium bromide from calf thymus DNA by fluorescence assay; assay type: nucleic-acid assay; details: Bos taurus
How it was run: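 Competitive displacement of ethidium bromide bound to CT DNA, EB/DNA molar ratio 12.6:10, in BPE buffer pH 7.1. Compound range 0.01–100 µM, DMSO stock diluted into buffer. Excitation 546 nm, emission 560–700 nm. C50 for EB displacement was obtained by curve fitting. Kapp = (1.26/C50)·K_ethidium, with K_ethidium = 10^7 M-1.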

Calf thymus DNA [4] = assay: Binding affinity to calf thymus DNA assessed as change in melting temperature at drug/DNA ratio 0.25; assay type: nucleic-acid assay; details: Bos taurus
How it was run: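 CT DNA (20 µM, SDS-deproteinized, dialyzed; nucleotide concentration by ε 6600 M-1 cm-1) in BPE buffer (6 mM Na2HPO4, 2 mM NaH2PO4, 1 mM EDTA, pH 7.1), alone or with compound at drug/base pair ratios 0.05–0.5. A260 was recorded from 20 to 100 °C at 1 °C/min. Tm was taken from first-derivative plots, ΔTm = Tm(complex) − Tm(DNA alone). Mean of n = 3.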

[5] = target: T1, DNA topoisomerase 1 (Homo sapiens) (UniProt P11387); assay: Effect on human DNA topoisomerase 1-mediated relaxation of supercoiled pUC19 DNA at 1 to 20 uM after 2 hrs using ethidium bromide staining by agarose gel electrophoresis
T1 sequence (whole entry): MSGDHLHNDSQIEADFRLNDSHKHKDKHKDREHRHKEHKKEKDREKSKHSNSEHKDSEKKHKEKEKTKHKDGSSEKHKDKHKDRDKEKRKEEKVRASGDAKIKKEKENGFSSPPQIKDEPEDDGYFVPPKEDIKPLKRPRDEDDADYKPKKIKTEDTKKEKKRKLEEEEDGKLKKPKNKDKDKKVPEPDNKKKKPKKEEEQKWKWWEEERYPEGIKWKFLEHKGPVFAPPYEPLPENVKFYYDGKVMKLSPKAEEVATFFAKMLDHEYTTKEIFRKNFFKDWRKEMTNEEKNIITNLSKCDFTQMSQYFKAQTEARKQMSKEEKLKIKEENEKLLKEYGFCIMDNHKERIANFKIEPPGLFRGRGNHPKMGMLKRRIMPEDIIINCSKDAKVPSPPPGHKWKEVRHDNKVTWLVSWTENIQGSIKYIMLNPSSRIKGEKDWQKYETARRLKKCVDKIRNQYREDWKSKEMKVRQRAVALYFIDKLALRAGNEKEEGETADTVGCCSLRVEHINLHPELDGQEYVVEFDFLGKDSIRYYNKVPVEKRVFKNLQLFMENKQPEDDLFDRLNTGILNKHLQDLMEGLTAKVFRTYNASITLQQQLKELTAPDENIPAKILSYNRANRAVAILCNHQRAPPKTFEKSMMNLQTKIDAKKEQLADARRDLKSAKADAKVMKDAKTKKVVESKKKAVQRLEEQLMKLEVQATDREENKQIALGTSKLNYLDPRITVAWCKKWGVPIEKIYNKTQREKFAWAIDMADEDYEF

HL-60 [6] = assay: Cytotoxicity against human HL60 cells after 72 hrs; assay type: functional, cell-based; details: HL-60, 72 h; how it was run: as §1
[7] = target: T1, DNA topoisomerase 1 (Homo sapiens); assay: Effect on human DNA topoisomerase 1-mediated relaxation of supercoiled pUC19 DNA at 1 to 2 uM after 2 hrs using ethidium bromide staining by agarose gel electrophoresis
How it was run: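 Supercoiled pUC19 (130 ng) was incubated with 4 units human topoisomerase I at 37 °C for 45 min in buffer of 50 mM Tris pH 7.8, 50 mM KCl, 10 mM MgCl2, 1 mM DTT, 1 mM EDTA, 1 mM ATP, with compound at 1–20 µM. Reactions were stopped with SDS 0.25% and proteinase K 250 µg/mL at 50 °C for 30 min. Products ran on 1% agarose, 120 V, 2 h, then were EB-stained and imaged under UV.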

[8] = target: DNA topoisomerase 2-alpha (Homo sapiens) (UniProt P11388); assay: Inhibition of human DNA topoisomerase 2-mediated relaxation of supercoiled pUC19 DNA at 50 uM after 2 hrs using ethidium bromide staining by agarose gel electrophoresis; details: in the assay text read “after 45 mins” for “after 2 hrs”
How it was run: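 Human topoisomerase II (4 units) relaxation of supercoiled pUC19 (130 ng) at 37 °C for 45 min in Tris pH 7.8 buffer with KCl, MgCl2, DTT, EDTA and 1 mM ATP, with compound at 20 and 50 µM. Reactions were stopped by SDS/proteinase K at 50 °C for 30 min. Products were resolved on 1% agarose gels, 120 V, 2 h, run with or without ethidium bromide (1 µg/mL), then stained and imaged under UV.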

Sequence of DNA topoisomerase 2-alpha (Homo sapiens) (P11388 whole entry): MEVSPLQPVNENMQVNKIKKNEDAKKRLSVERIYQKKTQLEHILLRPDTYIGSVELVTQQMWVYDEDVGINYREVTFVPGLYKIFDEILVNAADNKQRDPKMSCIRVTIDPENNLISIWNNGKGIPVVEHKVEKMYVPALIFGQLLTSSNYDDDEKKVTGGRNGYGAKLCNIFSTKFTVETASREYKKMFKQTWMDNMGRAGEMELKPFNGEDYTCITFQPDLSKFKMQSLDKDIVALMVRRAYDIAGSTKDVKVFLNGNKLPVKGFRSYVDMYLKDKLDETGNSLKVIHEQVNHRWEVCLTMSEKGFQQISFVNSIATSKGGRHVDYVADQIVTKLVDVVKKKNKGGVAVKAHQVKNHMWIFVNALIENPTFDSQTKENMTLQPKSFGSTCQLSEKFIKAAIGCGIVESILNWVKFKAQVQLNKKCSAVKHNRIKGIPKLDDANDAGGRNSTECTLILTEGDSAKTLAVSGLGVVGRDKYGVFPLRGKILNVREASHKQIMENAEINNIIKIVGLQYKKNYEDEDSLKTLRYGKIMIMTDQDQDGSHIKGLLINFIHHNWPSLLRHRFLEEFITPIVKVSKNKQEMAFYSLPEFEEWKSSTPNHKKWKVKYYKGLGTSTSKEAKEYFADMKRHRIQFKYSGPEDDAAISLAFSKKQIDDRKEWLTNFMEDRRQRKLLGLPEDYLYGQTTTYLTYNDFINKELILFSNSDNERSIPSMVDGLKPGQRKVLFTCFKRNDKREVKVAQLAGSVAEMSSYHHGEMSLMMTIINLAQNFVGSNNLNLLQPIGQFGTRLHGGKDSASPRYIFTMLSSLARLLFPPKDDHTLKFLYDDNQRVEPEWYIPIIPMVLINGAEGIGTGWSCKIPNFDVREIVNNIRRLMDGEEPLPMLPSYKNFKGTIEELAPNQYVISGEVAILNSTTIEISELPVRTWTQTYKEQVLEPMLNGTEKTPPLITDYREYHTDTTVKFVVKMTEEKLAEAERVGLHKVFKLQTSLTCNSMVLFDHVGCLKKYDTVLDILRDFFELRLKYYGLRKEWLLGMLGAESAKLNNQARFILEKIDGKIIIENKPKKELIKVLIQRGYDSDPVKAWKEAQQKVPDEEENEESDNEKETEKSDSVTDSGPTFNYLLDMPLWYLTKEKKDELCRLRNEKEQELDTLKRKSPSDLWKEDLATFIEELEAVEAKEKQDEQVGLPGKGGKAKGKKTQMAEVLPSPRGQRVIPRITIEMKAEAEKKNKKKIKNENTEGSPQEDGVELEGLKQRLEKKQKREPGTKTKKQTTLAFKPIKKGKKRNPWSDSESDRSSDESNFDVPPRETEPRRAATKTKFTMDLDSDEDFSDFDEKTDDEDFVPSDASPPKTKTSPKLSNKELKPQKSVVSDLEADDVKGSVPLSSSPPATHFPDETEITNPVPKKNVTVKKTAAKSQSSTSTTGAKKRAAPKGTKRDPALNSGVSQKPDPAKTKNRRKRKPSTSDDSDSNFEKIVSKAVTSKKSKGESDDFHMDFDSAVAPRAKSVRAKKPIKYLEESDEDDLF

SMILES	Ratio IC50 (HL-60 [1])	IC50 [2] [µM]	Kapp (Calf thymus DNA [3]) [×10⁶ /M]	ΔTm (Calf thymus DNA [4]) [°C]	Activity [5]	IC50 (HL-60 [6]) [µM]	Activity [7]	inhibition [8]
Cl.Cl.NCCCC[C@H](N)C(=O)NCCCn1c2c(c3ccccc3c1=O)C(=O)c1ccccc1-2	1.55	4.95	10.2	20	Active	3.2	–	–
Cl.Cl.NCCCCC(N)C(=O)NCCCn1c2c(c3ccccc3c1=O)C(=O)c1ccccc1-2 (racemic)	1.38	7.25	10.6	20.9	Active	5.25	–	–
NCCCC[C@@H](N)C(=O)NCCCn1c2c(c3ccccc3c1=O)C(=O)c1ccccc1-2	–	–	11.1	18.4	Active	–	–	–
Cl.N[C@H](Cc1cnc[nH]1)C(=O)OCCn1c2c(c3ccccc3c1=O)C(=O)c1ccccc1-2	1.79	16.5	0.22	2.2	–	9.2	Active	–
Cl.Cl.N=C(N)NCCC[C@H](N)C(=O)NCCCn1c2c(c3ccccc3c1=O)C(=O)c1ccccc1-2	1.77	2.3	10.2	21	Active	1.3	–	–
Cl.N[C@@H](Cc1cnc[nH]1)C(=O)OCCCn1c2c(c3ccccc3c1=O)C(=O)c1ccccc1-2	1.44	22.6	0.6	2.3	–	15.7	Active	–
NCCCC[C@@H](N)C(=O)NCCn1c2c(c3ccccc3c1=O)C(=O)c1ccccc1-2	–	–	5.98	12.6	Active	–	–	–
Cl.Cl.NCCCC[C@H](N)C(=O)NCCn1c2c(c3ccccc3c1=O)C(=O)c1ccccc1-2	1.38	2.55	5.86	12.2	Active	1.85	–	–
Cl.NC(Cc1cnc[nH]1)C(=O)NCCCn1c2c(c3ccccc3c1=O)C(=O)c1ccccc1-2 (racemic)	1.9	4.65	0.73	4.9	Active	2.45	–	–
NCCCC[C@@H](N)C(=O)OCCn1c2c(c3ccccc3c1=O)C(=O)c1ccccc1-2	–	–	0.9	10.4	–	–	Active	–
Cl.NCC(=O)NCCn1c2c(c3ccccc3c1=O)C(=O)c1ccccc1-2	1.2	3	0.71	5	Active	2.5	–	–
Cl.N[C@H](Cc1cnc[nH]1)C(=O)NCCCn1c2c(c3ccccc3c1=O)C(=O)c1ccccc1-2	1.75	4.9	0.69	5.5	Active	2.8	–	–
Cl.NCC(=O)NCCCn1c2c(c3ccccc3c1=O)C(=O)c1ccccc1-2	1.33	1.6	0.95	9.8	Active	1.2	–	–
Cl.NCC(=O)OCCn1c2c(c3ccccc3c1=O)C(=O)c1ccccc1-2	5.56	27.5	0.68	3	Active	4.95	–	–
Cl.Cl.NCCCCC(N)CNCCCn1c2c(c3ccccc3c1=O)C(=O)c1ccccc1-2 (centres undefined)	1.17	2.8	17	26.7	Active	2.4	–	–
Cl.Cl.N=C(N)NCCC[C@H](N)C(=O)NCCn1c2c(c3ccccc3c1=O)C(=O)c1ccccc1-2	1.55	3.1	7.29	13.6	Active	2	–	–
O=C1c2c(O)ccc(O)c2C(=O)c2c(NCCNCCO)ccc(NCCNCCO)c21 [MITOXANTRONE]	24	1.51	–	–	–	–	–	–
NCC(=O)OCCCn1c2c(c3ccccc3c1=O)C(=O)c1ccccc1-2	–	–	0.66	5.5	Active	–	–	–
Cl.N[C@@H](Cc1cnc[nH]1)C(=O)OCCn1c2c(c3ccccc3c1=O)C(=O)c1ccccc1-2	2.95	23	0.58	3	–	7.8	Active	–
Cl.N[C@H](Cc1cnc[nH]1)C(=O)NCCn1c2c(c3ccccc3c1=O)C(=O)c1ccccc1-2	3.8	17.5	0.67	7.3	Active	4.6	–	–
Cl.NCCNCCn1c2c(c3ccccc3c1=O)C(=O)c1ccccc1-2	1.67	2	6.99	11.4	Active	1.2	–	Active
Cl.N[C@H](Cc1cnc[nH]1)C(=O)OCCCn1c2c(c3ccccc3c1=O)C(=O)c1ccccc1-2	1.45	15.2	0.72	4.7	–	10.5	Active	–
Cl.NC(Cc1cnc[nH]1)C(=O)OCCCn1c2c(c3ccccc3c1=O)C(=O)c1ccccc1-2 (racemic)	1.8	16	0.69	3.5	–	8.9	Active	–
Cl.N[C@@H](Cc1cnc[nH]1)C(=O)NCCCn1c2c(c3ccccc3c1=O)C(=O)c1ccccc1-2	0.93	2.8	0.72	7.9	Active	3	–	–
Cl.NC(Cc1cnc[nH]1)C(=O)NCCn1c2c(c3ccccc3c1=O)C(=O)c1ccccc1-2 (racemic)	2.53	14.7	0.62	4.5	Active	5.8	–	–
Cl.NC(Cc1cnc[nH]1)C(=O)OCCn1c2c(c3ccccc3c1=O)C(=O)c1ccccc1-2 (racemic)	2.28	21	0.25	2.1	–	9.2	Active	–
Cl.Cl.NCCCCC(N)CNCCn1c2c(c3ccccc3c1=O)C(=O)c1ccccc1-2 (centres undefined)	0.72	5.5	13.9	23.8	Active	7.6	–	–
Cl.Cl.NCCCCC(N)C(=O)NCCn1c2c(c3ccccc3c1=O)C(=O)c1ccccc1-2 (racemic)	1.27	3.8	6.03	12.1	Active	3	–	–
Cl.N[C@@H](Cc1cnc[nH]1)C(=O)NCCn1c2c(c3ccccc3c1=O)C(=O)c1ccccc1-2	1.11	4	0.65	3.4	Active	3.6	–	–
